Experimental data reported in PMC5812400 (ESMO Open, 2018).

Test system: adult patients with advanced non-haematological malignancies
Assay: DLT and MTD/RP2D determination, phase I dose escalation of milled TAK-228
Type: in vivo, human
Conditions: for Maximum tolerated dose (MTD) / Recommended phase II dose (RP2D): milled
Summary of the method: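 Open-label dose escalation at four US sites with milled oral capsules, fasted, in 28-day cycles. Arms: QD days 1–28 (start 4 mg); QD days 2–4, 9–11, 16–18, 23–25 (start 6 mg) with IV taxane 80 mg/m2 on days 1, 8 and 15, ~24 h before dosing; QW days 1, 8, 15, 22 (start 20 mg). DLT: drug-related AE preventing further escalation. MTD: dose giving ≤1 DLT in cycle 1. DLT-evaluable: ≥75% of planned cycle 1 doses, or stopped earlier for a drug-related AE.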

SMILES: CC(C)n1nc(-c2ccc3oc(N)nc3c2)c2c(N)ncnc21 [TAK-228, Sapanisertib]
- Patients with DLT (QD 3 mg, 10 patients, grade 3 thrombocytopaenia): one patient experienced a DLT
- DLT-evaluable patients with at least one DLT (QD 4 mg): 3/6
- Patients with DLT (QW 20 mg): none of the six patients
- Patients with DLT (QW 30 mg, cohort expanded to 12 patients, grade 3 adverse drug reaction): 1 patient
- Patients with DLT (QW 30 mg, initial six DLT-evaluable patients): none experiencing DLTs
- Maximum tolerated dose (MTD) (QD 3 days/week in combination with paclitaxel 80 mg/m^2): 6 mg
- Recommended phase II dose (RP2D) (in combination with paclitaxel 80 mg/m^2): 4 mg
- Maximum tolerated dose (MTD) (single-agent QD): 3 mg
- Recommended phase II dose (RP2D) (single-agent QD): 3 mg
- Maximum tolerated dose (MTD) (single-agent QW): 30 mg
- Recommended phase II dose (RP2D) (single-agent QW): 30 mg
